# Screening results: PubChem BioAssay, several laboratories
# GC-A act: GC-A stimulated cGMP production enhancers – HEK293 GC-A cells, cGMP TR-FRET, EC30 ANP, primary screen; Atrial natriuretic peptide receptor 1 (Homo sapiens), P16066; 0% at EC30 ANP, 100% saturating ANP; activation, % at 10 µM; 370,000 compounds, 0.14% hits; in the data active = activation above about 40%
# CaV13 FRET inh: Disruptors of the CACNA1D IQ motif to Ca2+-dependent inactivation inhibitor domain association, primary screening, Förster resonance energy transfer in intact living … | HEK cells, CFP/YFP FRET ICDI-IQ, plate reader, 10 min; percent FRET-ratio fall versus neutral wells | inhibition, % at 12.3 µM | 340,000 compounds, 0.098% hits | AID 743397;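 active = mean replicate inhibition of at least 30% and at least 1% of replicates passing that level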;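 note: 0% = median of the neutral control wells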
# CASP6 VEID inh: human caspase-6 inhibitors, primary screen, biochemical, VEID-R110 fluorescence, single point, set 2; 350,000 compounds, 0.53% hits; AID 686996, 2013; inhibition, % at 12.5 µM; purified caspase-6, Z-VEID-R110 cleavage fluorescence;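 active = mean inhibition across replicates at least about 35%, with every replicate also reaching that limit, limit read from the data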;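 note: 0% = median of neutral control wells and 100% = no fluorescence left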
# NSD2 HMT inh: NSD2 histone methyltransferase inhibitors, primary screen, biochemical, AlphaScreen, single concentration, set 2. Histone-lysine N-methyltransferase NSD2 (Homo sapiens), O96028. NSD2 peptide methylation, 120 min. inhibition, % at 12.5 µM. 310,000 compounds, 0.54% hits; in the data active = inhibition above about 50%
# FN deposition inh: inhibitors of fibronectin matrix deposition, primary screen, AH1F cells, Alexa488-fibronectin fluorescence, plate reader; AH1F fibroblasts, overnight; inhibition, % at 12.6 µM; AID 743247, 2014; 350,000 compounds, 0.086% hits;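 active = mean inhibition across replicates of 30% or more, regardless of how many single replicates reach that level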;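 note: positive control wells lacked labelled fibronectin entirely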
#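 Measured by – fluorescence 485/525 nm · System – AH1F fibroblast monolayer, labelled fibronectin deposition · Amount – 10000 cells per well · Buffer or medium – serum-reduced DMEM (2% serum) · Doses – single dose, pinned · Also added – fluorescent fibronectin at 24 nM final · Schedule – 1 h cell attachment, overnight exposure to compound and label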
# NPR2 activator: human GC-B receptor activators, primary screen, HEK293 GC-B cells, cGMP TR-FRET, EC30 CNP. activation, % at 10 µM. 370,000 compounds, 0.11% hits. 0% at EC30 CNP, 100% saturating CNP;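 active = activation at 10 µM reaching about 35% in either raw or pattern-adjusted values, limit read from the data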
# Starred values were filed as active, the others as inactive; ? = inconclusive; / = no result given; + = active, no number. A selection: hits, their analogues and other compounds. The true share with any hit is near 0.99%.
SMILES,GC-A act,CaV13 FRET inh,CASP6 VEID inh,NSD2 HMT inh,FN deposition inh,NPR2 activator
COc1ccccc1CCC(=O)Nc1ccc2c(c1)CN(CCCn1cccn1)CC2,1,-2,99*,-6,2,-2
CCC(=O)Nc1ccc2c(c1)OC[C@@H](C)N(Cc1ccccc1C(=O)O)C[C@@H](C)[C@H](OC)CN(C)C2=O,/,/,2,/,10,/
COc1cc(-c2nc3cnccn3c2Nc2ccc(C)cc2)ccc1O,34,-7,4,-2,/,2
C/C=C/c1cnc2c(c1)C(=O)N([C@@H](C)CO)C[C@@H](C)[C@H](CN(C)C(=O)c1ccc3c(c1)OCO3)O2,/,/,0,/,8,/
COc1ccc(CCNC(=O)CSc2cn(Cc3cccc(C)c3)c3ccccc23)cc1OC,-15,49*,0,/,11,-12
CCOc1cc(N2CCOCC2)c(OCC)cc1NC(=O)COC(=O)c1ccc([N+](=O)[O-])o1,37,-10,23,13,8,37*
COc1cccc(NC(=O)N[C@@H]2CC[C@H](CC(=O)NCc3ccncn3)O[C@@H]2CO)c1,/,/,3,/,-11,/
O=S(=O)(Cc1ccccc1)NCc1cccnc1,0,-6,/,-2,-4,2
Cc1cc(-c2ccccc2)c2ccc(NC(=O)C(C)(C)C)nc2n1,-2,45*,3,0,-8,-6
COc1ccc2c3c([nH]c2c1)[C@H](CO)N(C(=O)Nc1ccc(F)cc1)CC31CN(Cc2nccs2)C1,/,/,0,/,/,/
Cc1ccccc1-n1c(C)cc(/C=C2/C(=N)N3C(c4ccccc4)=CSC3=NC2=O)c1C,1,-6,-1,-3,-16,-2
Cc1noc(C)c1NC(=O)N(C)C[C@@H]1Oc2ccc(NC(=O)NC(C)C)cc2CC(=O)N([C@H](C)CO)C[C@H]1C,/,/,-3,/,/,/
Cc1nc(SCC(=O)O)c(C#N)c2c1CCCC2,0,-2,39*,17,-1,-1
CCOc1cc(-n2cnnn2)c(OCC)cc1NC(=O)c1cnccn1,-9,-16,/,3,-3,-8
CCCCC/C=C\C/C=C\C/C=C\CCCCC(=O)O,3,-4,40*,/,-12,-1
COCCNC(=O)c1cc2c(c(-c3cccc(-c4ccc(C#N)cc4)c3)n1)[C@H](CCO)N(C(=O)CC1CC1)C2,/,/,9,/,0,/
N=C1/C(=C\c2ccc(-c3cccc(C(=O)O)c3)o2)C(=O)N=C2SC=C(c3ccccc3)N12,-15,-59,50*,/,-14,3
Cc1nonc1C(=O)N/N=C/c1ccc(O)c(O)c1,5,-12,/,4,5,-5
CSc1ccc(CN2CCC2(C)C(=O)Nc2cccc(NS(C)(=O)=O)c2)cc1 (stereo unspecified),3,-5,41*,6,3,8
CC1=C(C#N)c2nc(N)c(C#N)c(C)c2/C1=C\c1ccc(OCC(=O)O)c(Cl)c1,2,-5,16,57*,3,3
O=C(OCc1ccccc1)N1CCC2CC1c1cc(-c3ccc(F)cc3)ccc12 (stereo unspecified),1,-10,-4,/,-2,0
CC1(C)Cc2c(C#N)c(N)n(-c3ccccc3)c(=S)c2CO1,-1,-5,14,0,-1,1
COc1ccc2c(c1)CC/C(=C\Nc1ccc3c(c1)OCO3)C2=O,2,-9,-3,-3,/,-2
CC=Cc1ccc2n(c1=O)C[C@@H]1[C@@H](CO)[C@H](C(=O)NCc3ccccc3Cl)N(S(C)(=O)=O)[C@H]21 (mixture of isomers),/,/,0,/,2,/
O=C(CSc1nnc(Nc2ccccc2F)s1)NC(=O)CN1CCCC1=O,-2,-7,42*,4,-10,3
SMILES,GC-A act,CaV13 FRET inh,CASP6 VEID inh,NSD2 HMT inh,FN deposition inh,NPR2 activator
CCn1cnc2c1c(=O)n(Cc1ccc(C(=O)OC)cc1)c(=O)n2Cc1ccccc1,-13,-2,0,-2,4,35*
O=C(O)CCCn1c(O)c(C=C2N=c3ccccc3=N2)sc1=S,-5,-1,41*,/,6,-7
O=C(COC(=O)CSc1nnc(-c2ccc(Cl)cc2)o1)NCc1ccc2c(c1)OCO2,63*,-4,/,/,/,4
COc1ccc(NC(=S)N(CCN2CCOCC2)Cc2cc3cc4c(cc3[nH]c2=O)OCCO4)cc1,4,-9,38*,4,1,-3
C[C@@H]1CN([C@H](C)CO)C(=O)c2cc(NC(=O)CCC(F)(F)F)ccc2O[C@@H](C)CCCCO[C@H]1CN(C)S(C)(=O)=O,/,/,0,/,/,/
N#Cc1c2ccc(O)cc2n2ccccc12,-13,+,1,-4,-20,-8
C[C@@H]1CN([C@@H](C)CO)C(=O)Cc2cc(NC(=O)CCN3CCOCC3)ccc2O[C@H]1CN(C)S(=O)(=O)c1cccs1,/,/,-2,/,/,/
C#CCN1C(=O)S/C(=C\c2ccc(-c3ccc(C(=O)O)cc3C)o2)C1=O,-7,?,58*,12,-6,-11
S=C(NCC1CCCO1)N1CCN(Cc2ccccc2Cl)CC1 (stereo unspecified),4,+,-2,-2,4,1
FC(F)(F)c1ccccc1NC(=S)Nc1cccc2cnccc12,-7,-2,37*,96*,-1,3
CCOC(=O)C1CCN(Cc2cn[nH]c2-c2ccccc2)CC1,0,-2,/,126*,-10,0
N#Cc1ccc(NC(=O)COC(=O)CSc2nnc(-c3ccc(Cl)cc3)o2)cc1,62*,-4,3,16,-9,-10
C[C@@H]1CN([C@@H](C)CO)S(=O)(=O)c2ccc(C3=CCCCC3)cc2O[C@@H]1CN(C)C(=O)C1CCCCC1,/,/,1,/,/,/
C[C@@H]1CN([C@@H](C)CO)C(=O)c2ccccc2-c2ccccc2CO[C@@H]1CN(C)S(C)(=O)=O,/,/,1,/,-3,/
CC(=O)N(C)C[C@H]1Oc2c(N)cccc2C(=O)N(C)C[C@H]1C,/,/,/,/,-2,/
